Assay results as given in paper PMC8265595 (Neuropharmacology, 2020).
Where “and” joins values, the source holds several entries; their conditions need not be identical. Equal values may be shown once.

What was measured:
[1] = target: T1, α1β2γ2 GABAA receptor (Homo sapiens, UniProt P14867+P18507+P47870); assay: Synergy with diazepam, α1β2γ2 in Ltk cells, isobolographic analysis; format: cell-based; details: for concentration applied alone required to reach 150% effect level: α1β2γ2, isobologram
[2] = target: T2, α4β3δ GABAA receptor (Homo sapiens, UniProt P28472+P48169); assay: Synergy with diazepam, α4β3δ in CHO cells; format: cell-based
[3] = target: T1, α1β2γ2 GABAA receptor; assay: P4S concentration-response with and without 200 nM zuranolone, Ltk cells; format: cell-based; details: for EC50: EC50 of P4S, α1β2γ2, Ltk cells
Procedure, shortened: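 Ltk cells stably expressing α1β2γ2; whole-cell patch clamp at −80 mV, n = 11. P4S was applied at 0.1–1000 μM in log steps, with or without a fixed 200 nM test compound. Currents were normalized to the maximum current from a saturating GABA concentration.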

[4] = target: T2, α4β3δ GABAA receptor; assay: Whole cell patch clamp, GABA-evoked currents, α4β3δ in CHO cells; format: cell-based
Procedure, shortened: (§1)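 Whole-cell patch clamp at −80 mV in Ltk cells (stable α1β2γ2, n = 7; α2β2γ2, n = 3) or CHO cells (transient α4β3δ, n = 6). Each cell received test compound (0.1% DMSO) sequentially at 0.01–10 μM, 30 s before each 2 s pulse of 2 μM GABA. Gravity-fed perfusion, exchange within 300–500 ms. For δ-containing cells, DS-2 was applied at the end to confirm δ expression. Potentiation = peak ratio ×100.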

[5] = target: T1, α1β2γ2 GABAA receptor; assay: Whole cell patch clamp, GABA-evoked currents, α1β2γ2 in Ltk cells; format: cell-based
Procedure, shortened: as §1

[6] = target: human recombinant α2β2γ2 GABAA receptor (Homo sapiens, UniProt P47869+P47870); assay: Whole cell patch clamp, GABA-evoked currents, α2β2γ2 in Ltk cells; format: cell-based
Procedure, shortened: as §1

[7] = target: human recombinant α1β3γ2 GABAA receptor (Homo sapiens, UniProt P14867+P28472); assay: IonWorks Barracuda patch clamp, α1β3γ2 in HEK cells; format: cell-based
Procedure, shortened: (§2)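 HEK cells stably expressing human receptors; automated perforated-patch whole-cell recording at −70 mV. Extracellular buffer pH 7.4; KCl-based intracellular solution pH 7.2. Submaximal GABA applied alone, then co-applied with test compound at half-log steps 0.01–30 μM (0.3% DMSO, 0.02% Cremophor); n = 4 per concentration. GABA: 5 μM α1β3γ2, 2 μM α2β3γ2, 12.5 μM α3β3γ2, 2 μM α5β3γ2. Potentiation = peak with test compound / peak with GABA alone ×100.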

[8] = target: human recombinant α2β3γ2 GABAA receptor (Homo sapiens, UniProt P28472+P47869); assay: IonWorks Barracuda patch clamp, α2β3γ2 in HEK cells; format: cell-based
Procedure, shortened: as §2

[9] = target: human recombinant α3β3γ2 GABAA receptor (Homo sapiens, UniProt P28472+P34903); assay: IonWorks Barracuda patch clamp, α3β3γ2 in HEK cells; format: cell-based
Procedure, shortened: as §2

[10] = target: human recombinant α5β3γ2 GABAA receptor (Homo sapiens, UniProt P28472+P31644); assay: IonWorks Barracuda patch clamp, α5β3γ2 in HEK cells; format: cell-based
Procedure, shortened: as §2

[11] = target: human recombinant α1β1γ2 GABAA receptor (Homo sapiens, UniProt P14867+P18505); assay: Two electrode voltage clamp, α1β1γ2 in Xenopus oocytes; format: cell-based
Procedure, shortened: (§3)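 Xenopus oocytes expressing subunit cDNA; two-electrode voltage clamp at −80 mV, 18 °C, superfused with OR2 medium pH 7.4. Submaximal GABA given alone for 15 s, then co-applied with test compound at half-log steps 0.1–10 μM (0.3% DMSO). GABA: 10 μM for α1β1γ2, 3 μM for α6β3δ. n = 3 cells per concentration. Potentiation = peak amplitude with test compound / GABA alone ×100.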

[12] = target: human recombinant α6β3δ GABAA receptor (Homo sapiens, UniProt P28472+Q16445); assay: Two electrode voltage clamp, α6β3δ in Xenopus oocytes; format: cell-based
Procedure, shortened: as §3

[13] = tested on: dentate granule cells; assay: Acute hippocampal slice recording, tonic current and sIPSCs after washout; format: cell-based, mouse; details: for tonic current density: 15 min pre-incubation, 30–50 min wash; for sIPSC amplitude / sIPSC decay: after 30–50 min wash
Procedure, shortened: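 Acute brain slices from postnatal day 21 C57 mice were held in a holding chamber with 0.1 or 1 μM test compound for 15 min. They were then perfused (2 mL/min) with oxygenated ACSF for 30–50 min before whole-cell patch clamp of dentate granule cells (n = 6–7). Tonic current is the baseline shift with 100 μM picrotoxin, divided by capacitance. sIPSCs were inspected visually and only single-peak events were kept.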

[14] = Brain and plasma pharmacokinetics after single IP or PO dose; format: in vivo, mouse; details: for time of maximum plasma concentration (Cmax) post dose: CD1 mouse; for Cmax / bioavailability: male, CD-1, mouse, plasma, 10 mg/kg
Procedure, shortened: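 Adult male CD-1 mice received a single 10 mg/kg dose: IP in 15% HP-β-CD or PO in 30% SBECD. Sampling: IP at 0.5–8 h (n = 2 per time point); PO at 0.167–12 h (n = 3 per time point). Plasma (K2 EDTA) and snap-frozen brain were collected. Brain was homogenized in 3 vol PBS, extracted by acetonitrile precipitation with internal standard, and assayed by LC-MS/MS (C18, water:methanol gradient, positive MRM). Brain:plasma ratio from a single point at 1 h.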

[15] = tested on: PTZ-induced seizures; assay: Pentylenetetrazole-induced seizures; format: in vivo, mouse; details: vehicle 751 ± 67 s
[16] = Plasma and brain concentrations in PTZ behavioral study; format: in vivo; details: mouse, between 0.3 and 1 mg/kg PO
Procedure, shortened: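 Plasma and brain were collected from a subset of PTZ-study mice plus satellite PK mice (n = 3–4 per dose) after PO dosing. Brain was homogenized in 3 vol PBS, extracted by acetonitrile protein precipitation with internal standard, and quantified by LC-MS/MS against a spiked calibration curve.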

[17] = tested on: β-band EEG power; assay: PharmacoEEG, β-band EEG power and sleep/wake; format: in vivo; details: rat; for sleep time: p < 0.05
Procedure, shortened: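 Adult male Sprague Dawley rats (n = 7 per group) with implanted epidural EEG screw electrodes and EMG were tested after 2 weeks' recovery. After 1 h baseline, they received test compound (0.3, 3 or 20 mg/kg) or vehicle (30% SBECD) PO, followed by 6 h continuous EEG. Sleep/wake was scored in 10 s epochs from EEG/EMG and checked by a blinded expert. Analysis used one-way ANOVA and two-way repeated-measures ANOVA vs vehicle.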

[18] = Plasma concentrations in rats designated for pharmacokinetic analysis; format: in vivo; details: rat, po
[19] = tested on: sigma; details: 10 μM, ref Martinez-Botella et al., 2017; cited from earlier work
[20] = tested on: glycine; details: 10 μM, ref Martinez-Botella et al., 2017; cited from earlier work
[21] = tested on: transient receptor potential cation channel subfamily V member 1 receptor; details: 10 μM; ref Martinez-Botella et al., 2017; cited from earlier work
[22] = tested on: 22 nuclear hormone receptors; details: ref Martinez-Botella et al., 2017; cited from earlier work
[23] = tested on: 8 cardiac ion channels; details: ref Martinez-Botella et al., 2017; cited from earlier work
[24] = tested on: other ion channel and hormone receptors, including AMPA and NMDA; details: ref Martinez-Botella et al., 2017; cited from earlier work
[25] = Phase 1, healthy volunteers, ref Hoffmann et al., 2019, cited from earlier work

T1 sequence (P14867 28-456): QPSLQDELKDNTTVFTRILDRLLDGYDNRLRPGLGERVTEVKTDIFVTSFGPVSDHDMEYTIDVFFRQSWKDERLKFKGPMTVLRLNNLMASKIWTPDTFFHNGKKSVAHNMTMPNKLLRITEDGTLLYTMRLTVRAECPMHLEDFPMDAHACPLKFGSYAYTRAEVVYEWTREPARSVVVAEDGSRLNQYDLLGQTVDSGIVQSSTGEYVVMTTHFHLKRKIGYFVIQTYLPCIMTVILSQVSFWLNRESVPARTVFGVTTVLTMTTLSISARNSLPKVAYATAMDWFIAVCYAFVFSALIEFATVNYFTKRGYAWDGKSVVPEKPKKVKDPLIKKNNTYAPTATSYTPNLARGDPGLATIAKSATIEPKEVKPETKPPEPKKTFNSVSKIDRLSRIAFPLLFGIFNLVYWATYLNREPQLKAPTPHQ
T1 sequence (P47870 25-512 limits assumed): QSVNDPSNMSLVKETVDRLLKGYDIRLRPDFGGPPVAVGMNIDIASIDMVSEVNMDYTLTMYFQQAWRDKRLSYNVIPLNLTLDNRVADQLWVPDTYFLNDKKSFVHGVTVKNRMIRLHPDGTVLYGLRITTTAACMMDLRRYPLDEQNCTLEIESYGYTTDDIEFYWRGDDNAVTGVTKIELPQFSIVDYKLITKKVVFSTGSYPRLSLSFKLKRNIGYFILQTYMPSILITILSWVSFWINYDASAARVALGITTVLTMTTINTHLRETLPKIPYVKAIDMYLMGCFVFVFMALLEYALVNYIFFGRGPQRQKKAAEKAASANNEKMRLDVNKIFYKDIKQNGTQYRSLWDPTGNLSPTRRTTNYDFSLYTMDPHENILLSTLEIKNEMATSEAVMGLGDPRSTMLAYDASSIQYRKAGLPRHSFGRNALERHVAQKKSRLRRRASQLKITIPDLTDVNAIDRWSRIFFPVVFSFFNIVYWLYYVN
T1 sequence (P18507 40-475): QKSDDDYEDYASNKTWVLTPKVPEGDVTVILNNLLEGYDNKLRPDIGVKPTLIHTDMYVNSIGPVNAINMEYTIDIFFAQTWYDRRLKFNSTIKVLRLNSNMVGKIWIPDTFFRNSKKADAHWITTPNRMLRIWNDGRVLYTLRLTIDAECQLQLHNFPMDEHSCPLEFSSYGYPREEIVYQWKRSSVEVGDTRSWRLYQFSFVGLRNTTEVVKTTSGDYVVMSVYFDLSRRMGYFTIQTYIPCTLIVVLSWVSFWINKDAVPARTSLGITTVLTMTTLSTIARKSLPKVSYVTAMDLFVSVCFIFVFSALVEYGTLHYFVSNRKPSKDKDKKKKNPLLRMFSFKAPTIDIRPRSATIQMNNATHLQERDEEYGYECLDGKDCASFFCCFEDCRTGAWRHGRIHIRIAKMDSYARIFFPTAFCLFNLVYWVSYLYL
T2 sequence (P48169 36-554): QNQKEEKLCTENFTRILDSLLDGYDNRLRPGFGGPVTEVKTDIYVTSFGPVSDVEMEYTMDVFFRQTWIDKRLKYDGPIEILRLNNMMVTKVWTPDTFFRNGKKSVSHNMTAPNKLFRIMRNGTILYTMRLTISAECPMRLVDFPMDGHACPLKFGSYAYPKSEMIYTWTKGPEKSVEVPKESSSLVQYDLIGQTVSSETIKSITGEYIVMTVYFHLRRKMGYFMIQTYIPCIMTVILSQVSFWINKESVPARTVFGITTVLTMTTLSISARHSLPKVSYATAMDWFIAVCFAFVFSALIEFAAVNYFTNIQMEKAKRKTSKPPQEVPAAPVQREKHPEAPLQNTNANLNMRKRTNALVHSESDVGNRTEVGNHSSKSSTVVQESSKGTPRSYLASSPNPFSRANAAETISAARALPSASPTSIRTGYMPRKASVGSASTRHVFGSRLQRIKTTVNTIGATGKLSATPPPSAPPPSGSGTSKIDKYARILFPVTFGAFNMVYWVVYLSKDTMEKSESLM
T2 sequence (P28472 26-473): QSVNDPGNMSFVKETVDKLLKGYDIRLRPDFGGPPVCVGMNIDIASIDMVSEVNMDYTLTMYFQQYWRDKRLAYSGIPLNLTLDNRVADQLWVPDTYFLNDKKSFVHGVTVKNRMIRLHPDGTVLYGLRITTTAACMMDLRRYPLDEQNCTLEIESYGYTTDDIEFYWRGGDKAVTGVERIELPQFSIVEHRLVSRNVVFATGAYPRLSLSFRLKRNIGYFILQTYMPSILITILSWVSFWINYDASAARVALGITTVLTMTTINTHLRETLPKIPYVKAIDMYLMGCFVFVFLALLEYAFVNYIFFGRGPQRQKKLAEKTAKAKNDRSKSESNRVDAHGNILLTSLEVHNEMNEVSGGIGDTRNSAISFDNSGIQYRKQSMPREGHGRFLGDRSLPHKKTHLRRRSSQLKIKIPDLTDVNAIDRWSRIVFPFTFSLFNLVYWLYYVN
T2 sequence (O14764 17-452 partner limits assumed): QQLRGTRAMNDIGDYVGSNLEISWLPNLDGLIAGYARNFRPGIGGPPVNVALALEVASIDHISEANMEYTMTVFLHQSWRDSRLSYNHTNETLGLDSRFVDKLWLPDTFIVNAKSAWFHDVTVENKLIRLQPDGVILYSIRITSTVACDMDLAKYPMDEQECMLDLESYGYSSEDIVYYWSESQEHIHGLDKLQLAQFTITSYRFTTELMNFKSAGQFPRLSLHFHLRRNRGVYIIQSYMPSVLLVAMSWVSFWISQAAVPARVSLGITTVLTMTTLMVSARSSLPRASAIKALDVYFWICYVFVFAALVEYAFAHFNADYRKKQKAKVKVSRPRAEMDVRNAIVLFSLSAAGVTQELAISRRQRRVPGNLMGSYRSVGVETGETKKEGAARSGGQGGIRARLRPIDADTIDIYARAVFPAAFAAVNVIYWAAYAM
Sequence of human recombinant α1β3γ2 GABAA receptor (P14867 28-456): as the sequence (P14867 28-456) above
Sequence of human recombinant α1β3γ2 GABAA receptor (P28472 26-473): as the sequence (P28472 26-473) above
Sequence of human recombinant α1β3γ2 GABAA receptor (P18507 40-475 partner): as the sequence (P18507 40-475) above
Sequence of human recombinant α3β3γ2 GABAA receptor (P34903 29-492): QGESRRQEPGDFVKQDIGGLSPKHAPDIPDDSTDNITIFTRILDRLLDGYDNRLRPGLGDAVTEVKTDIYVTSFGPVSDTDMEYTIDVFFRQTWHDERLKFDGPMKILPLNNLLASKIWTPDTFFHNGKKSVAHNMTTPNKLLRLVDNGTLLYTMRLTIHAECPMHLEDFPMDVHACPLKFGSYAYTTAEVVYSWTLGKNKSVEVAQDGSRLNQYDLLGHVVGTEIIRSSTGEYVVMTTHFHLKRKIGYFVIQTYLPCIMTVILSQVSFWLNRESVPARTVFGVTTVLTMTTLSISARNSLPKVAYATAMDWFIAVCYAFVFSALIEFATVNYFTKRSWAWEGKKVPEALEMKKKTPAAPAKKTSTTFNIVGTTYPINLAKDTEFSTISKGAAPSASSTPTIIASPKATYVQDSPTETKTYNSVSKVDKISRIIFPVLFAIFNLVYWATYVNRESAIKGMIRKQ
Sequence of human recombinant α3β3γ2 GABAA receptor (P28472 26-473): as the sequence (P28472 26-473) above
Sequence of human recombinant α3β3γ2 GABAA receptor (P18507 40-475 partner): as the sequence (P18507 40-475) above
Sequence of human recombinant α5β3γ2 GABAA receptor (P31644 32-462): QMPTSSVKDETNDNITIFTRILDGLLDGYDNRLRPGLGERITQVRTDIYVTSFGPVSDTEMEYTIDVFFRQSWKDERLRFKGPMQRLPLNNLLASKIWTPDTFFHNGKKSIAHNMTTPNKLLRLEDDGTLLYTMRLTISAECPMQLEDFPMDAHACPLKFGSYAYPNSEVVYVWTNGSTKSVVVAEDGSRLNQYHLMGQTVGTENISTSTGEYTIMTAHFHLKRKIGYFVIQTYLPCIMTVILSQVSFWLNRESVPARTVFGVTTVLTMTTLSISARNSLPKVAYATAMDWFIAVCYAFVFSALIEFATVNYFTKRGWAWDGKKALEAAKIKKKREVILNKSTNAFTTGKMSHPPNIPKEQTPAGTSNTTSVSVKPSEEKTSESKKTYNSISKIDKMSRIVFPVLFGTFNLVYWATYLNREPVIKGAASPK
Sequence of human recombinant α5β3γ2 GABAA receptor (P28472 26-473): as the sequence (P28472 26-473) above
Sequence of human recombinant α5β3γ2 GABAA receptor (P18507 40-475 partner): as the sequence (P18507 40-475) above
Sequence of human recombinant α1β1γ2 GABAA receptor (P14867 28-456): as the sequence (P14867 28-456) above
Sequence of human recombinant α1β1γ2 GABAA receptor (P18505 26-474): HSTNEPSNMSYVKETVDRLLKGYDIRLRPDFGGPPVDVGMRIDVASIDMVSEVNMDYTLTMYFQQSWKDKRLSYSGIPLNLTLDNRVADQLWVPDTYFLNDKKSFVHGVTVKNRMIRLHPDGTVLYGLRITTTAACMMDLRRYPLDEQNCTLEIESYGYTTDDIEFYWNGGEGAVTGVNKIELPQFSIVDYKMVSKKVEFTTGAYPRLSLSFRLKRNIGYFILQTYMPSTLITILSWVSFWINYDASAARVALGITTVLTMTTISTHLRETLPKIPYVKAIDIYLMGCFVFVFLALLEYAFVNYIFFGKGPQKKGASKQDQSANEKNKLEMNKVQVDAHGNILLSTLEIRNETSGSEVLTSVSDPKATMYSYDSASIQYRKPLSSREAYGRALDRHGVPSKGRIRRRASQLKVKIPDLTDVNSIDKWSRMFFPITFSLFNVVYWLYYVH
Sequence of human recombinant α1β1γ2 GABAA receptor (P18507 40-475 partner): as the sequence (P18507 40-475) above

CN1C(=O)CN=C(c2ccccc2)c2cc(Cl)ccc21 [DZP, diazepam, reference compound]
enhancement of GABA currents ([1]; 100 nM DZP alone, α1β2γ2, 2 μM GABA): 104% | concentration applied alone required to reach 150% effect level [1]: 360 nM | potentiation of current when applied alone ([2]; α4β3δ, DZP alone): did not potentiate

O=S(=O)(O)C1CCNCC1 [P4S, piperidine-4-sulphonic acid]
EC50 ([3]; P4S alone): 45 µM and 44.5 µM | EC50 ([3]; with 200 nM zuranolone): 25.2 µM | Emax of P4S ([3]; P4S alone, normalized to maximum current evoked by saturating GABA (100 μM)): 25%

C[C@@]1(O)CC[C@H]2[C@H](CC[C@@H]3[C@@H]2CC[C@]2(C)[C@@H](C(=O)Cn4cc(C#N)cn4)CC[C@@H]32)C1 [zuranolone, 3α-Hydroxy-3β-methyl-21-(4-cyano-1H-pyrazol-1’-yl)-19-nor-5β-pregnan-20-one]
EC50 [4]: 0.118 µM | Emax ([4]; CHO): 556% | EC50 [5]: 0.43 µM | EC50 [6]: 0.184 µM | EC50 [7]: 0.39 µM | Emax ([7]; HEK293): 684% | EC50 [8]: 0.516 µM | EC50 [9]: 0.293 µM | Emax ([9]; HEK293): 291% | EC50 [10]: 0.298 µM | Emax ([10]; HEK293): 534% | EC50 [11]: 1.26 µM | EC50 [12]: 0.78 µM | EC50 [1]: 0.844 µM | concentration required to potentiate the current greater than 150% ([1]; α1β2γ2, coapplied with 100 nM DZP): 10 nM | interaction of zuranolone and DZP by isobolographic analysis ([1]; α1β2γ2, coapplied zuranolone and DZP): synergistically | maximal potentiation ([1]; α1β2γ2, in the presence of 100 nM DZP): 1084% | concentration applied alone required to reach 150% effect level [1]: 315 nM | maximal potentiation ([1]; α1β2γ2, without DZP): 511% | EC50 [2]: 0.135 µM | tonic current density ([13]; 0.1 μM): 2.48 ± 0.7 pA/pF | sIPSC amplitude ([13]; 0.1 μM): 99 ± 26 pA | sIPSC decay ([13]; 0.1 μM): 10 ± 1 ms | tonic current density ([13]; 1 μM): 5.55 ± 1.3 pA/pF | sIPSC amplitude ([13]; 1 μM): 57 ± 7 pA | sIPSC decay ([13]; 1 μM): 24 ± 4 ms | sIPSC frequency ([13]; following zuranolone exposure): no change | time of maximum plasma concentration (Cmax) post dose ([14]; 10 mg/kg IP): 30 min | time of maximum plasma concentration (Cmax) post dose ([14]; 10 mg/kg PO): 30 min | Cmax ([14]; ip): 3.2 µg/mL | bioavailability ([14]; ip): 89% | Cmax ([14]; po): 1.33 µg/mL | bioavailability ([14]; po): 62% | latency to tonic seizures ([15]; mouse, 0.3 mg/kg PO, non-significant trend (p = 0.06)): 1033 ± 179 s | latency to tonic seizures ([15]; mouse, 1, 3, and 10 mg/kg PO, 60 min prior to 120 mg/kg PTZ): ≥ 1688 ± 56 s | brain concentrations [16]: 60 to 143 ng/g | sleep or wake time ([17]; 0.3 mg/kg PO): No changes in sleep or wake time | β-band EEG power relative to vehicle ([17]; 0.3 mg/kg PO, p = 0.58): did not elicit a significant increase | time of β-band EEG power peak post dose ([17]; 3 mg/kg PO): approximately 0.5 h | β-band EEG power at one hour vs vehicle ([17]; 3 mg/kg PO, p < 0.0005): significantly greater than vehicle | sleep time ([17]; 3 mg/kg PO): increased sleep time during the first hour | time of β-band EEG power peak ([17]; 20 mg/kg PO): ≤ 30 min | sleep time ([17]; 20 mg/kg PO): increased time spent in sleep during all three hours | β-band EEG power at one hour vs vehicle ([17]; 20 mg/kg PO, p = 0.79): not significantly different from vehicle | concentration at 60 min ([18]; 0.3 mg/kg): 0.022 µg/mL | concentration at 60 min ([18]; 3 mg/kg): 0.301 µg/mL | concentration at 60 min ([18]; 20 mg/kg): 1.47 µg/mL | inhibition of radioligand binding [19]: 87% | inhibition of radioligand binding [20]: 57% | antagonist activity [21]: 96% | effects at 22 nuclear hormone receptors [22]: no significant effects | effects at 8 cardiac ion channels [23]: no significant effects | selectivity for GABAA receptors vs other ion channel and hormone receptors [24]: selective | tolerability ([25]; oral administration): generally well tolerated | pharmacokinetics following oral administration [25]: predictable pharmacokinetics
